ChEMBL document CHEMBL3091410, “Enmein-type 6,7-seco-ent-kauranoids from Isodon sculponeatus” (J Nat Prod, 2013)

Columns and labels:
[1] = system: HL-60; assay: Cytotoxicity against human HL60 cells after 48 hrs by MTS assay; assay type: functional, cell-based; conditions: HL-60, 48 h
Outline: (§1)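 Lines obtained from ATCC, grown in RPMI-1640 or DMEM with 10% FBS at 37 °C, 5% CO2. Adherent cells seeded at 1 × 10^5 cells/mL and allowed to attach 12 h; suspension cells seeded just before dosing. Range of concentrations tested in triplicate for 48 h. MTS then added for 4 h at 37 °C, cells lysed in 20% SDS-50% DMF, OD read at 490 nm. IC50 by Reed and Muench method.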

[2] = system: A549; assay: Cytotoxicity against human A549 cells after 48 hrs by MTS assay; assay type: functional, cell-based; conditions: A549, 48 h; outline: as §1
[3] = system: MCF7; assay: Cytotoxicity against human MCF7 cells after 48 hrs by MTS assay; assay type: functional, cell-based; conditions: MCF7, 48 h; outline: as §1
[4] = system: SMMC-7721; assay: Cytotoxicity against human SMMC7721 cells after 48 hrs by MTS assay; assay type: functional, cell-based; conditions: SMMC-7721, 48 h; outline: as §1
[5] = system: SW480; assay: Cytotoxicity against human SW480 cells after 48 hrs by MTS assay; assay type: functional, cell-based; conditions: SW480, 48 h; outline: as §1
[6] = system: RAW264.7; assay: Inhibition of LPS-stimulated NO production in mouse RAW264.7 cells after 18 hrs by Griess assay; assay type: functional, cell-based; conditions: RAW264.7, 18 h
Outline: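 RAW264.7 macrophages, 2 × 10^5 cells/well in RPMI 1640 with 10% FBS, preincubated 24 h. Serial dilutions up to 25 μM (DMSO stock diluted in medium) given with 1 μg/mL LPS for 18 h. Supernatant mixed 1:1 with Griess reagent, in triplicate, 5 min; absorbance at 570 nm. Parallel MTS viability check under the same 18 h conditions.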

[7] = system: SW480; assay: Potency index, ratio of cisplatin IC50 to compound IC50 for human SW480 cells; assay type: functional

Structure (SMILES) | IC50 [1] [µM] | IC50 [2] [µM] | IC50 [3] [µM] | IC50 [4] [µM] | IC50 [5] [µM] | IC50 [6] [µM] | Ratio IC50 [7]
C=C1[C@@H]2C[C@@H](O)[C@@H]3[C@](C2)(C(=O)O[C@H]2CC[C@@]4(C)CO[C@H]5OC[C@]23[C@H]54)[C@@H]1O [SCULPONEATIN B] | > 40 | > 40 | > 40 | > 40 | > 40 |  | 
CC1(C)[C@H](O)C[C@@H]2OC(=O)[C@@]34C[C@@H](C[C@@H](O)[C@H]3[C@]23CO[C@@H](O)[C@H]13)[C@](C)(O)C4=O | > 40 | > 40 | > 40 | > 40 | > 40 |  | 
C=C1[C@@H]2CC[C@@H]3[C@](C2)(C(=O)O[C@H]2CCC(C)(C)[C@H]4[C@H](O)OC[C@@]243)[C@@H]1O | > 40 | > 40 | > 40 | > 40 | > 40 |  | 
C=C1[C@@H](O)[C@]23C[C@@]1(O)C[C@@H](O)[C@H]2[C@]12CO[C@@H]4OC[C@](C)(CC[C@@H]1OC3=O)[C@@H]42 | > 40 | > 40 | > 40 | > 40 | > 40 |  | 
C=C1[C@@H]2C=C[C@@H]3[C@](C2)(C(=O)O[C@H]2CCC(C)(C)[C@H]4[C@H](O)OC[C@@]243)[C@@H]1O | > 40 | > 40 | > 40 | > 40 | > 40 |  | 
C=C1[C@H]2C[C@@]3(C(=O)O[C@H]4CCC(C)(C)[C@H]5[C@H](O)OC[C@@]45[C@@H]3[C@@H]3O[C@@H]32)[C@@H]1O | > 40 | > 40 | > 40 | > 40 | > 40 |  | 
C=C1C(=O)[C@]23C[C@H]1C[C@@H](O)[C@H]2[C@@]12CO[C@@H](O)[C@@H]1C(C)(C)CC[C@@H]2OC3=O [NODOSIN] | 15 | > 40 | 23.5 | 27 | 12.1 | 18.4 | 
C=C1C(=O)[C@]23C[C@H]1C[C@H](O)[C@H]2[C@@]12CO[C@@H](O)[C@@H]1C(C)(C)CC[C@@H]2OC3=O [EPINODOSIN] | > 40 | > 40 | > 40 | > 40 | > 40 |  | 
C=C1C(=O)[C@]23C[C@H]1CC[C@H]2[C@@]12CO[C@@H](O)[C@@H]1C(C)(C)CC[C@@H]2OC3=O | 2.8 | 3.2 | 2.6 | 3.5 | 1 | 2.2 | 15
CC(=O)O[C@H]1C(=O)[C@@]2(C)[C@H]([C@H](OC(=O)c3ccccc3)[C@]3(O)C[C@H](OC(=O)[C@H](O)[C@@H](NC(=O)c4ccccc4)c4ccccc4)C(C)=C1C3(C)C)[C@]1(OC(C)=O)CO[C@@H]1C[C@@H]2O [PACLITAXEL] | < 0.008 | < 0.008 | < 0.008 | < 0.008 | < 0.008 |  | 
C=C1C(=O)[C@]23C[C@H]1CC[C@H]2[C@@]12CO[C@@H](O)[C@@H]1C(C)(C)[C@@H](O)C[C@@H]2OC3=O [ENEMIN] | > 40 | > 40 | > 40 | > 40 | > 40 |  | 
C=C1C(=O)[C@]23C[C@H]1C[C@@H](O)[C@H]2[C@]12CO[C@@H]4OC[C@](C)(CC[C@@H]1OC3=O)[C@@H]42 [SCULPONEATIN A] | 12.7 | 17.1 | 15 | 15.2 | 3.5 | 9.1 | 
